The structures appear in SMILES notation.

Data set [1] relates to Rattus norvegicus. As to the kind of experiment: Antiinflammatory activity in Sprague-Dawley rat assessed as reduction of carrageenan-induced paw edema at 200 mg/kg, po administered 30 mins before carrageenan challenge measured after 1 hr by mercury displacement method relative to control. It is filed as functional. Also noted: scale not given: the % may be the effect or the level left. Summed up: (§1)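 Rats (150–230 g; groups of six), paw edema induced with 1.0% carrageenan. Compounds given p.o. as suspensions in 2% sodium CMC 30 min before carrageenan, test compounds at 200 mg/kg and indomethacin standard at 50 mg/kg; 2% CMC served as control. Paw volume measured by mercury-displacement plethysmography. Mean ± SEM of six animals.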
(In general: The carrageenan paw model is a standard test of acute inflammation.)

The subject of data set [2] is Rattus norvegicus. In words: Gastrointestinal toxicity in Sprague-Dawley rat assessed as lengths of longest diameters of lesions at 20 mg/kg, po after 6 hrs. Format: organism-based. Set-up: dose 20 mg/kg, route oral. As to conditions: in vivo. In a few lines: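 SD rats of either sex (150–200 g), groups of six; dosed orally in 0.1% Tween 80, vehicle as control. Stomachs taken 6 h later, ligated and stored overnight in 2% v/v formol saline. Next day opened along greater curvature, washed in warm water and viewed under 3-fold magnifier. Longest lesion diameters summed per animal as total lesion score (mm); group mean ± SEM.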

For the next data set, the system named is Mus musculus. As to the kind of experiment: Analgesic activity in albino mouse assessed as protection against acetic acid-induced writhing at 100 mg/kg, po administered 30 mins prior to acetic acid challenge measured after 15 mins. Format: functional. Summed up: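 Albino mice of either sex, 20–25 g, groups of six. Dosed orally as suspension in 2% CMC 30 min before i.p. acetic acid (0.6% v/v in distilled water, 1 mL/kg); controls given 2% CMC alone, standard acetyl salicylic acid. Writhes per animal counted for 15 min; activity expressed as percentage protection. Mean ± SEM, n = 6.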
A general note: In writhing tests, fewer writhes than in controls are read as antinociception.

The test system of data set [3] is Rattus norvegicus. As to the kind of experiment: Antiinflammatory activity in Sprague-Dawley rat assessed as reduction of carrageenan-induced paw edema at 50 mg/kg, po administered 30 mins before carrageenan challenge measured after 1 hr by mercury displacement method relative to control. Set-up: scale not given: the % may be the effect or the level left. Format: functional. Summed up: as §1

Regarding `Cc1nc2cc(NCc3ccccc3Cl)ccc2n1S(=O)(=O)c1ccccc1`, the Activity in the data set with Rattus norvegicus [1] stood at 8.6%.

On to `Cc1nc2cc(Nc3ccc(N)cc3)ccc2n1S(=O)(=O)c1ccccc1`, for which the Activity in the data set on Rattus norvegicus [2] stood at 16 mm; in the data set on Rattus norvegicus [1], 39.7%; in the data set with Mus musculus it was 56.9%.

Consider `CCNc1ccc2c(c1)nc(C)n2S(=O)(=O)c1ccccc1`, for which, in the data set on Rattus norvegicus [1], the Activity is 7.2%.

Regarding `CCCCNc1ccc2c(c1)nc(C)n2S(=O)(=O)c1ccccc1`, the Activity with Rattus norvegicus [1] was 7.9%.

As to `Cc1nc2cc(Nc3ccc([N+](=O)[O-])cc3)ccc2n1S(=O)(=O)c1ccccc1`, in the data set with Rattus norvegicus [1], the Activity is 10.6%.

Turning to `Cc1nc2cc(NCc3ccc([N+](=O)[O-])cc3)ccc2n1S(=O)(=O)c1ccccc1`, the Activity in the data set on Rattus norvegicus [1] amounted to 10.8%.

As for `CCCNc1ccc2c(c1)nc(C)n2S(=O)(=O)c1ccccc1`, the Activity in the data set on Rattus norvegicus [1] was 7.7%.

As to `Cc1nc2cc(Nc3ccccc3N)ccc2n1S(=O)(=O)c1ccccc1`, the Activity is listed as 14 mm in the data set on Rattus norvegicus [2], 37% in the data set with Rattus norvegicus [1] and 55.3% in the data set with Mus musculus.

Turning to `Cc1nc2cc(Nc3ccccc3[N+](=O)[O-])ccc2n1S(=O)(=O)c1ccccc1`, the Activity with Rattus norvegicus [1] came to 10.2%.

For `Cc1nc2cc(NCc3ccc(Cl)cc3)ccc2n1S(=O)(=O)c1ccccc1`, in the data set on Rattus norvegicus [1], the Activity was determined as 9.2%.

For `Cc1nc2cc(NCc3ccc(N)cc3)ccc2n1S(=O)(=O)c1ccccc1`, the Activity was 15 mm in the data set with Rattus norvegicus [2] and 33.7% with Rattus norvegicus [1].

Consider `CNc1ccc2c(c1)nc(C)n2S(=O)(=O)c1ccccc1`, for which, in the data set on Rattus norvegicus [1], the Activity stood at 6.7%.

`CC(=O)Oc1ccccc1C(=O)O` [ASPIRIN]: the Activity in the data set on Mus musculus was determined as 57.8%.

On to `COc1ccc2c(c1)c(CC(=O)O)c(C)n2C(=O)c1ccc(Cl)cc1` [INDOMETHACIN], for which the Activity is listed as 43.4% in the data set with Rattus norvegicus [3] and 26 mm in the data set with Rattus norvegicus [2].

The values are drawn from ChEMBL document CHEMBL1165862, “Synthesis and pharmacological evaluation of novel 5-substituted-1-(phenylsulfonyl)-2-methylbenzimidazole derivatives as anti-inflammatory and analgesic agents” (Eur J Med Chem, 2010).
